The source made the active and inactive calls. No cut-off for these calls is given here. Peptide text beside a SMILES is read from it.

One assay deals with THP-1. Description: Effective dose against monocyte chemoattractant protein-1(MCP-1) induced leukocyte migration of THP-1 cells. Format: functional. The settings on record: Homo sapiens, read-out: ED50 (the source's name). An outline of the steps: (§1)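 Trans-well microtiter migration of human myelomonocytic THP-1 cells toward 25 ng/mL MCP-1 in Gey's balanced salt solution with 1 mg/mL endotoxin-free BSA, no fetal calf serum, 2 h at 37 °C. Compound is in both compartments, DMSO 1% final, tested up to 100 μM. Migrated cells are counted by MTT as % of vehicle-only migration. ED50 is the concentration giving 50% reduction; triplicate determinations.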
Consider `CC(C)[C@H](NC(=O)[C@H](Cc1c[nH]c2ccccc12)NC(=O)[C@H](CCCCN)NC(=O)[C@H](CCC(N)=O)NC(=O)[C@@H](N)CCCCN)C(=O)N[C@@H](CCC(N)=O)C(=O)O` (H-KQKWVQ-OH), for which the EC50 came to 6 µM.
On the same count and under the same terms, the figure for `CC[C@H](C)[C@H](NC(=O)[C@@H](N)CCC(=O)O)C(=O)N[C@@H](CS)C(=O)N[C@@H](C)C(=O)N[C@@H](CC(=O)O)C(=O)N1CCC[C@H]1C(=O)N[C@@H](CCCCN)C(=O)N[C@@H](CCC(N)=O)C(=O)N[C@@H](CCCCN)C(=O)N[C@@H](Cc1c[nH]c2ccccc12)C(=O)N[C@H](C(=O)N[C@@H](CCC(N)=O)C(=O)O)C(C)C` (H-EICADPKQKWVQ-OH) is 8 µM.
For `O=C1CC[C@H](NC(=O)c2ccccc2)C(=O)N1`, the EC50 is above 100 µM.
As for `CCCCCCCCC(=O)N[C@H]1CCC(=O)NC1=O`, the EC50 was 0.01 µM.
Still for that read-out and setting: the figure for `NCCCC[C@H](NC(=O)[C@H](CCC(N)=O)NC(=O)[C@@H](N)CCCCN)C(=O)O` is 12 µM; for `C=CCCCCCCCCC(=O)N[C@@H](CCC(N)=O)C(N)=O` it is 15 µM.
Same read-out and setting: then `CC[C@H](C)[C@H](NC(=O)[C@@H](N)CCC(=O)O)C(=O)N[C@@H](CS)C(=O)N[C@@H](C)C(=O)N[C@@H](CC(=O)O)C(=O)N1CCC[C@H]1C(=O)O` (H-EICADP-OH), with 50 µM; and `CCCCC(=O)N[C@H]1CCC(=O)NC1=O`, with 0.033 µM.
Same read-out and setting: the figure for `CC(C)(C)OC(=O)N[C@@H](CCC(N)=O)C(=O)NCc1ccccc1` is above 100 µM.
On to `CC(C)[C@H](NC(=O)[C@@H](N)Cc1c[nH]c2ccccc12)C(=O)N[C@@H](CC(N)=O)C(=O)O` (H-Trp-Val-Asn-OH), for which the EC50 was above 100 µM.
Same read-out and setting: the figure for `C=CCCCCCCCCC(=O)N[C@H]1CCC(=O)N(C)C1=O` is 0.033 µM; for `C=CCCCCCCCCC(=O)N[C@@H](CCC(N)=O)C(=O)NCc1ccccc1` it is 40 µM.
On to `NC(=O)CC[C@H](NC(=O)c1ccccc1)C(=O)NCc1ccccc1`, for which the EC50 is above 100 µM.
For the compound `CC(C)(C)OC(=O)N[C@@H](CCC(N)=O)C(N)=O`, the EC50 is 45 µM.
Still for that read-out and setting: the figure for `C=CCCCCCCCCC(=O)N[C@H]1CCCNC1=O` is 0.1 µM.
Same read-out and setting: then `NC(=O)CC[C@H](NC(=O)c1ccccc1)C(N)=O`, with above 100 µM; and `CC(C)[C@H](N)C(=O)N[C@H](C(=O)N[C@@H](CCC(N)=O)C(=O)O)C(C)C` (H-Val-Val-Gln-OH), with above 100 µM; and `CCCCCCCCCCC(=O)N[C@H]1CCC(=O)NC1=O`, with 0.01 µM.
For the compound `NC(=O)CC[C@H](NC(=O)c1ccccc1)C(=O)O`, the EC50 was above 100 µM.
Still for that read-out and setting: then `CC(C)[C@H](NC(=O)[C@H](Cc1c[nH]c2ccccc12)NC(=O)[C@H](CCCCN)NC(=O)[C@H](CCC(N)=O)NC(=O)[C@H](CCCCN)NC(=O)[C@@H]1CCCN1C(=O)[C@H](CC(=O)O)NC(=O)[C@H](C)NC(=O)[C@@H](N)CS)C(=O)N[C@@H](CCC(N)=O)C(=O)O` (H-CADPKQKWVQ-OH), with 8 µM; and `CC(C)[C@H](NC(=O)[C@@H](N)Cc1ccc(O)cc1)C(=O)N[C@@H](CCC(N)=O)C(=O)O` (H-Tyr-Val-Gln-OH), with 25 µM.
On the same count and under the same terms, the figure for `CCCCCCC(=O)N[C@H]1CCC(=O)NC1=O` is 0.02 µM; for `CCCC(CCC)C(=O)N[C@H]1CCC(=O)NC1=O` it is 0.66 µM; for `O=C(O)CCCCCCCCC(=O)N[C@H]1CCC(=O)NC1=O` it is 0.066 µM.

For another assay, the system named is THP-1. Description: Effective dose against monocyte chemoattractant protein-1(MCP-1) induced leukocyte migration of THP-1 cells at 100 uM conc.; Inactive. The format is functional, cell-based. The settings on record: Homo sapiens. An outline of the steps:
as §1
Turning to `CC(C)[C@H](NC(=O)[C@H](CCC(N)=O)NC(=O)[C@@H](N)Cc1c[nH]c2ccccc12)C(=O)O` (H-Trp-Gln-Val-OH), the NA result is “inactive”.
For the compound `CC(C)[C@H](N)C(=O)N[C@@H](Cc1c[nH]c2ccccc12)C(=O)N[C@@H](CCC(N)=O)C(=O)O` (H-Val-Trp-Gln-OH), the NA entry is “inactive”.
The same measure, in the same setting: then `CC(C)[C@H](NC(=O)[C@@H](N)Cc1c[nH]c2ccccc12)C(=O)NCC(=O)O` (H-Trp-Val-Gly-OH), with “inactive”; and `CC(C)[C@H](NC(=O)[C@@H](N)Cc1c[nH]c2ccccc12)C(=O)N[C@@H](CCCN=C(N)N)C(=O)O` (H-Trp-Val-Arg-OH), with “inactive”.
Still for that read-out and setting: the entry for `CC(C)[C@H](NC(=O)CN)C(=O)N[C@@H](CCC(N)=O)C(=O)O` (H-Gly-Val-Gln-OH) is “inactive”.
